Laboratory results reported in ChEMBL document CHEMBL4346684, “Synthesis and structure-bactericidal activity relationships of non-ketolides: 9-Oxime clarithromycin 11,12-cyclic carbonate featured with three-to eight-atom-length spacers at 3-OH” (Eur J Med Chem, 2019).
Converted amounts (≈) assume the structure as drawn.

How the values were obtained:
Format in all cases: functional
Staphylococcus aureus [1] = assay: Bactericidal activity against constitutively erythromycin resistant and methicillin-resistant Staphylococcus aureus PU20 expressing c-ermC assessed as reduction in colony formation incubated in CAMHB medium for 20 hrs followed by 24 hrs subculturing in the medium without test compound
Streptococcus pyogenes [2] = assay: Antimicrobial activity against inducibly erythromycin resistant Streptococcus pyogenes 01-968 expressing i-ermA incubated in CAMHB medium for 20 to 24 hrs by two-fold microbroth dilution method
Haemophilus influenzae [3] = assay: Ratio of MBC to MIC for azithromycin-susceptible Haemophilus influenzae ATCC 49247
Haemophilus influenzae [4] = assay: Bactericidal activity against azithromycin-susceptible Haemophilus influenzae ATCC 49247 assessed as reduction in colony formation incubated in HTM broth medium for 20 to 24 hrs followed by 24 hrs subculturing in the medium without test compound
Staphylococcus aureus [5] = assay: Antimicrobial activity against constitutively erythromycin resistant and methicillin resistant Staphylococcus aureus PU20 expressing c-ermC incubated in CAMHB medium for 20 hrs by two-fold microbroth dilution method; settings: PU20, 20 h
How it was run: (§1)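 Purified fresh Staphylococcus isolate at about 5×10^5 CFU/ml final in CAMHB, 35 °C for 20 h. Each run included ATCC strains and reference antibiotics as QC, plus an antibiotic-free growth control.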

Streptococcus pneumoniae [6] = assay: Antimicrobial activity against erythromycin-susceptible Streptococcus pneumoniae ATCC 49619 incubated in CAMHB medium for 20 to 24 hrs by two-fold microbroth dilution method
Staphylococcus aureus [7] = assay: Bactericidal activity against inducibly erythromycin-resistant and methicillin resistant Staphylococcus aureus PU32 expressing i-ermA assessed as reduction in colony formation incubated in CAMHB medium for 20 hrs followed by 24 hrs subculturing in the medium without test compound
Streptococcus pneumoniae [8] = assay: Antimicrobial activity against mef-encoded erythromycin resistant Streptococcus pneumoniae PU09 incubated in CAMHB medium for 20 to 24 hrs by two-fold microbroth dilution method
Staphylococcus aureus [9] = assay: Antimicrobial activity against inducibly erythromycin-resistant and methicillin resistant Staphylococcus aureus PU32 expressing i-ermA incubated in CAMHB medium for 20 hrs by two-fold microbroth dilution method; settings: PU32, 20 h; how it was run: as §1
Streptococcus pneumoniae [10] = assay: Bactericidal activity against erythromycin-susceptible Streptococcus pneumoniae ATCC 49619 assessed as reduction in colony formation incubated in CAMHB medium for 20 to 24 hrs followed by 24 hrs subculturing in the medium without test compound
Haemophilus influenzae [11] = assay: Antimicrobial activity against azithromycin-susceptible Haemophilus influenzae ATCC 49247 incubated in HTM broth medium for 20 to 24 hrs by two-fold microbroth dilution method
Streptococcus pneumoniae [12] = assay: Bactericidal activity against mef-encoded erythromycin resistant Streptococcus pneumoniae PU09 assessed as reduction in colony formation incubated in CAMHB medium for 20 to 24 hrs followed by 24 hrs subculturing in the medium without test compound
Streptococcus pyogenes [13] = assay: Bactericidal activity against inducibly erythromycin resistant Streptococcus pyogenes 01-968 expressing i-ermA assessed as reduction in colony formation incubated in CAMHB medium for 20 to 24 hrs followed by 24 hrs subculturing in the medium without test compound
Streptococcus pyogenes [14] = assay: Ratio of MBC to MIC for inducibly erythromycin resistant Streptococcus pyogenes 01-968 expressing i-ermA
Staphylococcus aureus [15] = assay: Ratio of MBC to MIC for inducibly erythromycin-resistant and methicillin resistant Staphylococcus aureus PU32 expressing i-ermA
Streptococcus pneumoniae [16] = assay: Ratio of MBC to MIC for erythromycin-susceptible Streptococcus pneumoniae ATCC 49619
Streptococcus pneumoniae [17] = assay: Ratio of MBC to MIC for mef-encoded erythromycin resistant Streptococcus pneumoniae PU09
Moraxella catarrhalis [18] = assay: Antimicrobial activity against erythromycin-susceptible Moraxella catarrhalis 13L332 incubated in CAMHB medium for 20 hrs by two-fold microbroth dilution method; settings: 13L332, 20 h
How it was run: (§2)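 Clinical isolates and ATCC strains, purified by plate activation and used fresh; inoculum about 5×10^5 CFU/ml final. Grown in CAMHB at 35 °C for 20 h.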

Moraxella catarrhalis [19] = assay: Ratio of MBC to MIC for erythromycin-susceptible Moraxella catarrhalis 13L332
Moraxella catarrhalis [20] = assay: Bactericidal activity against erythromycin-susceptible Moraxella catarrhalis 13L332 assessed as reduction in colony formation incubated in CAMHB medium for 20 hrs followed by 24 hrs subculturing in the medium without test compound
Streptococcus pneumoniae [21] = assay: Antimicrobial activity against constitutively erythromycin resistant Streptococcus pneumoniae PU27 expressing c-erm incubated in CAMHB medium for 20 to 24 hrs by two-fold microbroth dilution method
How it was run: (§3)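 Purified fresh Streptococcus isolate at about 5×10^5 CFU/ml final in CAMHB with 5% horse serum, 35 °C for 20–24 h. […] Each run included ATCC strains and reference antibiotics as QC, plus an antibiotic-free growth control.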

[22] = tested on: Staphylococcus epidermidis; assay: Antimicrobial activity against Staphylococcus epidermidis E1 incubated in CAMHB medium for 20 hrs by two-fold microbroth dilution method; settings: E1, 20 h; how it was run: as §2
Staphylococcus aureus [23] = assay: Antimicrobial activity against inducibly erythromycin resistant Staphylococcus aureus PU64 expressing i-ermA incubated in CAMHB medium for 20 hrs by two-fold microbroth dilution method; settings: PU64, 20 h
How it was run: (§4)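 Purified fresh Staphylococcus isolate at about 5×10^5 CFU/ml final in CAMHB, 35 °C for 20 h. […] Each run included ATCC strains and reference antibiotics as QC, plus an antibiotic-free growth control.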

Staphylococcus aureus [24] = assay: Antimicrobial activity against erythromycin-susceptible Staphylococcus aureus ATCC 29213 incubated in CAMHB medium for 20 hrs by two-fold microbroth dilution method; settings: ATCC 29213, 20 h; how it was run: as §2
Streptococcus pyogenes [25] = assay: Antimicrobial activity against constitutively erythromycin resistant Streptococcus pyogenes A2 expressing c-erm incubated in CAMHB medium for 20 to 24 hrs by two-fold microbroth dilution method; how it was run: as §3
Streptococcus pyogenes [26] = assay: Antimicrobial activity against erythromycin-susceptible Streptococcus pyogenes A3 incubated in CAMHB medium for 20 to 24 hrs by two-fold microbroth dilution method
Staphylococcus aureus [27] = assay: Antimicrobial activity against constitutively erythromycin resistant Staphylococcus aureus PU20 expressing c-ermC incubated in CAMHB medium for 20 hrs by two-fold microbroth dilution method; settings: PU20, 20 h; how it was run: as §4
Staphylococcus aureus [28] = assay: Antimicrobial activity against inducibly erythromycin-resistant Staphylococcus aureus PU32 expressing i-ermA incubated in CAMHB medium for 20 hrs by two-fold microbroth dilution method; settings: PU32, 20 h; how it was run: as §4

| Compound | MBC (Staphylococcus aureus [1]) [µg/mL] | MIC (Streptococcus pyogenes [2]) [µg/mL] | Ratio (Haemophilus influenzae [3]) | MBC (Haemophilus influenzae [4]) [µg/mL] | MIC (Staphylococcus aureus [5]) [µg/mL] | MIC (Streptococcus pneumoniae [6]) [µg/mL] | MBC (Staphylococcus aureus [7]) [µg/mL] | MIC (Streptococcus pneumoniae [8]) [µg/mL] | MIC (Staphylococcus aureus [9]) [µg/mL] | MBC (Streptococcus pneumoniae [10]) [µg/mL] | MIC (Haemophilus influenzae [11]) [µg/mL] | MBC (Streptococcus pneumoniae [12]) [µg/mL] | MBC (Streptococcus pyogenes [13]) [µg/mL] | Ratio (Streptococcus pyogenes [14]) | Ratio (Staphylococcus aureus [15]) | Ratio (Streptococcus pneumoniae [16]) | Ratio (Streptococcus pneumoniae [17]) | further results |
| --- | --- | --- | --- | --- | --- | --- | --- | --- | --- | --- | --- | --- | --- | --- | --- | --- | --- | --- |
| CC[C@H]1OC(=O)[C@H](C)[C@@H](OC(=O)CCNCC#Cc2cccnc2)[C@H](C)[C@@H](O[C@@H]2O[C@H](C)C[C@H](N(C)C)[C@H]2O)[C@](C)(OC)C[C@@H](C)/C(=N\OC)[C@H](C)[C@H]2OC(=O)O[C@@]21C | > 256 | 8 (≈ 9.63 µM) | 1 | 256 (≈ 308 µM) | 256 (≈ 308 µM) | 1 (≈ 1.2 µM) | > 256 | 8 (≈ 9.63 µM) | 64 (≈ 77 µM) | 4 (≈ 4.81 µM) | 256 (≈ 308 µM) | 16 (≈ 19.3 µM) | > 64 | >8 | >4 | 4 | 2 |  |
| C=CCNCCC(=O)O[C@H]1[C@H](C)[C@@H](O[C@@H]2O[C@H](C)C[C@H](N(C)C)[C@H]2O)[C@](C)(OC)C[C@@H](C)/C(=N\OC)[C@H](C)[C@H]2OC(=O)O[C@]2(C)[C@@H](CC)OC(=O)[C@@H]1C |  | 1 (≈ 1.32 µM) | 1 | 256 (≈ 339 µM) | > 256 | 1 (≈ 1.32 µM) | > 256 | 4 (≈ 5.29 µM) | 32 (≈ 42.3 µM) | 2 (≈ 2.65 µM) | 256 (≈ 339 µM) | 8 (≈ 10.6 µM) | > 8 | >8 | >8 | 2 |  |  |
| CC[C@H]1OC(=O)[C@H](C)[C@@H](OC(=O)CCNCCCc2cccnc2)[C@H](C)[C@@H](O[C@@H]2O[C@H](C)C[C@H](N(C)C)[C@H]2O)[C@](C)(OC)C[C@@H](C)/C(=N\OC)[C@H](C)[C@H]2OC(=O)O[C@@]21C | > 256 | 0.5 (≈ 0.599 µM) | 1 | 256 (≈ 307 µM) | 256 (≈ 307 µM) | 1 (≈ 1.2 µM) | > 256 | 2 (≈ 2.4 µM) | 32 (≈ 38.3 µM) | 8 (≈ 9.58 µM) | 256 (≈ 307 µM) | 4 (≈ 4.79 µM) | > 4 | >8 | >8 | 8 | 2 |  |
| CC[C@H]1OC(=O)[C@H](C)[C@@H](OCC#Cc2cncc(NC(=O)c3ccccn3)c2)[C@H](C)[C@@H](O[C@@H]2O[C@H](C)C[C@H](N(C)C)[C@H]2O)[C@](C)(OC)C[C@@H](C)/C(=N\OC)[C@H](C)[C@H]2OC(=O)O[C@@]21C | > 256 | 16 (≈ 18.2 µM) |  |  | 256 (≈ 291 µM) | 4 (≈ 4.55 µM) | > 256 | 4 (≈ 4.55 µM) | > 256 | 16 (≈ 18.2 µM) |  | 16 (≈ 18.2 µM) | 32 (≈ 36.4 µM) | 2 |  | 4 |  | MIC (Moraxella catarrhalis [18]): 8 µg/mL (≈ 9.09 µM); Ratio (Moraxella catarrhalis [19]): 2; MBC (Moraxella catarrhalis [20]): 16 µg/mL (≈ 18.2 µM) |
| C=CCO/N=C1\[C@H](C)C[C@@](C)(OC)[C@H](O[C@@H]2O[C@H](C)C[C@H](N(C)C)[C@H]2O)[C@@H](C)[C@H](OCC#Cc2cncc(N)c2)[C@@H](C)C(=O)O[C@H](CC)[C@@]2(C)OC(=O)O[C@@H]2[C@H]1C |  |  |  |  |  | 4 (≈ 4.99 µM) |  | 8 (≈ 9.99 µM) |  |  |  |  |  |  |  |  |  | MIC (Streptococcus pneumoniae [21]): 128 µg/mL (≈ 160 µM); MIC [22]: 256 µg/mL (≈ 320 µM); MIC (Staphylococcus aureus [23]): 128 µg/mL (≈ 160 µM); MIC (Staphylococcus aureus [24]): 64 µg/mL (≈ 79.9 µM); MIC (Streptococcus pyogenes [25]): 128 µg/mL (≈ 160 µM); MIC (Streptococcus pyogenes [26]): 4 µg/mL (≈ 4.99 µM); MIC (Staphylococcus aureus [27]): 256 µg/mL (≈ 320 µM); MIC (Staphylococcus aureus [28]): 256 µg/mL (≈ 320 µM) |
